Assay results as given in ChEMBL document CHEMBL1128250, “Structure-activity studies of 2,3,4,4a,5,9b-hexahydroindeno[1,2-c]pyridines as antispermatogenic agents for male contraception” (1995).
Where “and” joins values, the source holds several entries; their conditions need not be identical. Equal values may be shown once.

How the values were obtained:
[1] = test system: Mus musculus; test: Tested for its effect on spermatogenic index 3 days after single oral dose (90 mg/kg),; assay type: functional
Summary of the method: (§1)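 CD-1 outbred Swiss albino male mice, 5 per dose, single gavage on day 0 at 10 mL/kg. Vehicle was 0.15 M acetate buffer pH 5, ethanol/Tween-20/water (3:7:90), or 1% Tween-20 in water. CO2 euthanasia 72 h later. Testes weighed and histologically scored (spermatogenic index 0–6). Values are % reduction versus the assay's vehicle control. Positive control was 30 mg/kg of the parent compound. Significance by Dunnett's one-tailed t-test, p < 0.05.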

[2] = test system: Mus musculus; test: Tested for its effect on testes weight 3 days after single oral dose (90 mg/kg); assay type: functional, Testis; summary of the method: as §1
[3] = test system: Mus musculus; test: Tested for its effect on spermatogenic index 3 days after single oral dose (30 mg/kg); assay type: functional; summary of the method: as §1
[4] = test system: Mus musculus; test: Tested for its effect on testes weight 3 days after single oral dose (30 mg/kg); assay type: functional, Testis; summary of the method: as §1
[5] = test system: Mus musculus; test: Tested for its effect on spermatogenic index 3 days after single oral dose (10 mg/kg),; assay type: functional; summary of the method: as §1
[6] = test system: Mus musculus; test: Tested for its effect on testes weight 3 days after single oral dose (10 mg/kg); assay type: functional, Testis; summary of the method: as §1
[7] = test system: Mus musculus; test: Tested for its effect on spermatogenic index 3 days after single oral dose (90 mg/kg); assay type: functional; summary of the method: as §1
[8] = test system: Mus musculus; test: Tested for its effect on spermatogenic index 3 days after single oral dose (10 mg/kg); assay type: functional
Summary of the method: (§2)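 Male CD-1 (ICR) mice, 7 weeks old on arrival, 5 per dose, single gavage of 10 mL/kg on day 0. Vehicle was 0.15 M acetate buffer pH 5, ethanol/Tween-20/water 3:7:90, or 1% Tween-20. Mice were killed with CO2 at 72 h and testes weighed and scored for spermatogenic index (0–6 scale). Results are % reduction versus the vehicle control. Dunnett's one-tailed t-test.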

[9] = test system: Mus musculus; test: Tested for its effect on testes weight 3 days after single oral dose (3 mg/kg); assay type: functional, Testis; summary of the method: as §2
[10] = test system: Mus musculus; test: Tested for its effect on spermatogenic index 3 days after single oral dose (3 mg/kg),; assay type: functional; summary of the method: as §2
[11] = test system: Mus musculus; test: Tested for its effect on testes weight 3 days after single sub cutaneous dose (30 mg/kg); assay type: functional, Testis
Summary of the method: (§3)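 Single subcutaneous injection, 10 mL/kg, to male CD-1 mice (5 per dose) in ethanol/Tween-20/water (3:7:90, v/v/v) on day 0. Mice were killed at 72 h; testes were weighed and histology scored for spermatogenic index (0–6). Results are % reduction from the vehicle control, with a 30 mg/kg positive control group. Dunnett's one-tailed t-test.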

[12] = test system: Mus musculus; test: Tested for its effect on spermatogenic index 3 days after single sub cutaneous dose (3 mg/kg); assay type: functional; summary of the method: as §3
[13] = test system: Mus musculus; test: Tested for its effect on spermatogenic index 3 days after single sub cutaneous dose (10 mg/kg); assay type: functional; summary of the method: as §3
[14] = test system: Mus musculus; test: Tested for its effect on testes weight 3 days after single sub cutaneous dose (3 mg/kg); assay type: functional, Testis; summary of the method: as §3
[15] = test system: Mus musculus; test: Tested for its effect on spermatogenic index 3 days after single oral dose (3 mg/kg); assay type: functional; summary of the method: as §2
[16] = test system: Mus musculus; test: Tested for its effect on testes weight 3 days after single sub cutaneous (10 mg/kg); assay type: functional, Testis; summary of the method: as §3
[17] = test system: Mus musculus; test: Tested for its effect on spermatogenic index 3 days after single oral dose (90 mg/kg) in mice; assay type: functional; summary of the method: as §1
[18] = test system: Mus musculus; test: Tested for its effect on mouse testes weight 3 days after single oral dose (90 mg/kg); assay type: functional, Testis; summary of the method: as §1
[19] = test system: Mus musculus; test: tested for its effect on testes weight 3 days after single oral dose (30 mg/kg); assay type: functional, Testis
Summary of the method: (§4)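 Male CD-1 (ICR)BR outbred Swiss albino mice, 5/dose, given one oral gavage dose (10 mL/kg) on day 0 in 0.15 M acetate buffer pH 5, ethanol/Tween-20/water (3:7:90), or 1% Tween-20 in water; vehicle and positive-control groups in each assay. Killed by CO2 72 h later; testes weighed. Expressed as % reduction versus vehicle control; Dunnett's one-tailed t-test.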

[20] = test system: Mus musculus; test: tested for its effect on spermatogenic index 3 days after single oral dose (30 mg/kg); assay type: functional
Summary of the method: (§5)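 Male CD-1 (ICR)BR outbred Swiss albino mice, 5/dose, single oral gavage dose (10 mL/kg) on day 0 in acetate buffer pH 5 or Tween-20-based vehicle; killed 72 h later. Testis cross-sections scored histologically on a 0–6 spermatogenic index (Sertoli only to >100 late spermatids/tubule). Reported as % reduction versus vehicle control; Dunnett's one-tailed t-test.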

[21] = test system: Mus musculus; test: tested for its effect on testes weight 3 days after single oral dose (90 mg/kg); assay type: functional, Testis; summary of the method: as §4
[22] = test system: Mus musculus; test: tested for its effect on spermatogenic index 3 days after single oral dose (10 mg/kg); assay type: functional; summary of the method: as §5

| SMILES | Reduction [1] [%] | Reduction [2] [%] | Reduction [3] | Reduction [4] [%] | Reduction [6] [%] | other results |
| --- | --- | --- | --- | --- | --- | --- |
| CCN1CCC(C(O)(c2ccc(C)cc2)c2ccc(C)cc2)CC1.Cl | 0 | -21 | – | – | – | – |
| CCN1CC[C@H]2[C@H](c3ccc(C)cc3)c3ccccc3[C@H]2C1.Cl | – | 20 | 20% | 3 | 5 | Reduction [5]: 0%; Reduction [7]: 35% |
| CCc1ccc2c(c1)[C@@H](c1ccc(C)cc1)[C@@H]1CCN(CC)C[C@H]21.Cl | – | – | 33% | 26 | 2 | Reduction [8]: 7%; Reduction [9]: 3%; Reduction [10]: -2% |
| CCCOC(=O)c1ccc([C@@H]2c3cc(C)ccc3[C@H]3CN(CC)CC[C@@H]23)cc1.Cl | – | – | 56% and 43% | 31 | 3 | Reduction [11]: 17%; Reduction [12]: -1%; Reduction [8]: 33%; Reduction [13]: 13%; Reduction [9]: 11%; Reduction [14]: 7%; Reduction [15]: 2%; Reduction [16]: 10% |
| Cc1ccc([C@@H]2c3cc(C)ccc3[C@H]3CNCC[C@@H]23)cc1.Cl | -5 | -3 | – | – | – | – |
| CCN1CC[C@H]2[C@@H](c3ccc(C)cc3)c3cc(C)ccc3[C@H]2C1.Cl | – | – | – | – | – | Reduction [17]: -9%; Reduction [18]: 2% |
| CCN1CC[C@H]2[C@H](c3ccc(C(=O)O)cc3)c3cc(C)ccc3[C@H]2C1.Cl (stereo in doubt; 10k) | – | – | 51% and 35% | 28 | 24 | Reduction [11]: 17%; Reduction [12]: 8%; Reduction [8]: 36%; Reduction [13]: 27%; Reduction [9]: 13%; Reduction [14]: 5%; Reduction [16]: -3%; Reduction [10]: 2% |
| CCN1CC[C@H]2[C@H](c3ccc(C=O)cc3)c3cc(C)ccc3[C@H]2C1.Cl | – | – | 31% and 30% | 7 | 6 | Reduction [11]: -4%; Reduction [8]: 2%; Reduction [9]: 7%; Reduction [10]: 0% |
| CCN1CCC(C(O)c2ccc(C)cc2)C(c2ccc(C)cc2)C1.Cl (stereo in doubt; 16b) | 0 | 0 | – | – | – | – |
| Cc1ccc([C@@H]2c3cc(C)ccc3[C@H]3CN(C)CC[C@@H]23)cc1.Cl | -3 | 8 | – | – | – | Reduction [19]: 18%; Reduction [20]: 38%; Reduction [21]: 7%; Reduction [22]: 26% |
| CCN1CC[C@H]2[C@H](c3cccc(C)c3)c3cc(C)ccc3[C@H]2C1.Cl | -9 | -11 | – | – | – | – |
| CCN1CC[C@H]2[C@H](c3ccc(F)cc3)c3cc(C)ccc3[C@H]2C1.Cl | -5 | 5 | – | – | – | – |
| CCN1CC[C@H]2[C@H](c3ccccc3)c3cc(C)ccc3[C@H]2C1.Cl | -9 | -8 | – | – | – | – |
| CCN1CCC(=C(c2ccc(C)cc2)c2cccc(C)c2)CC1.Cl | 0 | -5 | – | – | – | – |
| CCN1CC[C@H]2[C@H](c3ccccc3)c3ccccc3[C@H]2C1.Cl | 2 | -2 | – | – | – | – |
| Cc1ccc([C@@H]2c3cc(C)ccc3[C@H]3CN(C(C)C)CC[C@@H]23)cc1.Cl | – | 23 | 28% | 15 | 7 | Reduction [5]: 10%; Reduction [7]: 45% |
| CCCN1CC[C@H]2[C@H](c3ccc(C)cc3)c3cc(C)ccc3[C@H]2C1.Cl | 0 | 11 | – | – | – | – |
| CCN1CCC(C(c2ccc(C)cc2)c2cccc(C)c2)CC1.Cl (centres undefined) | – | – | -5% | 9 | – | Reduction [9]: 2%; Reduction [10]: 2% |
| CCN1CC[C@H]2[C@H](c3ccc(C(=O)O)cc3)c3cc(C)ccc3[C@H]2C1.Cl (stereo in doubt; (l)-10k) | – | -7 | – | – | – | Reduction [7]: 0% |
| CCN1CC[C@@H]2[C@@H](c3ccc(C)cc3)c3cc(C)ccc3[C@H]2C1.Cl | 0 | -18 | – | – | – | – |
| CCN1CC[C@H]2[C@H](c3ccc(C#N)cc3)c3cc(C)ccc3[C@H]2C1.Cl | -4 | 13 | – | – | – | – |
| CCN1CC[C@H]2[C@H](c3ccc(O)cc3)c3cc(C)ccc3[C@H]2C1.Cl | -5 | -1 | – | – | – | – |
| CCc1ccc2c(c1)[C@@H](c1ccc(C(=O)OC)cc1)[C@@H]1CCN(CC)C[C@H]21.Cl | – | – | 23% | 8 | 0 | Reduction [8]: -4%; Reduction [9]: -18%; Reduction [10]: 4% |
| CCN1CC[C@H]2[C@H](c3ccccc3C)c3cc(C)ccc3[C@H]2C1.Cl | -9 | 3 | – | – | – | – |
| CCN1CC[C@H]2[C@H](c3ccc(C(=O)O)cc3)c3cc(C)ccc3[C@H]2C1.Cl (stereo in doubt; (d)-10k) | – | 27 | 67% | 16 | 26 | Reduction [8]: 40%; Reduction [9]: -5%; Reduction [15]: 21%; Reduction [7]: 70% |
| CCN1CCC(C(O)c2ccc(C)cc2)C(c2ccc(C)cc2)C1.Cl (stereo in doubt; 16a) | – | -9 | – | – | – | – |
| CCN1CC[C@H]2[C@H](c3ccc(CO)cc3)c3cc(C)ccc3[C@H]2C1.Cl | -5 | 4 | 57% | 23 | 13 | Reduction [11]: 6%; Reduction [8]: 20% |
